Experimental data pooled from the literature.
Target: Tyrosine-protein kinase BTK (BTK, Homo sapiens, UniProt Q06187)

Compound | assay | conditions | remaining binding
Cc1ccc(-n2nc(C(C)(C)C)cc2NC(=O)Nc2ccc(-n3c(N)c(C(N)=O)c4nc5ccccc5nc43)cc2)cc1 | cell-free assay, competition with immobilised ligand | 1 µM | 0.95%
O=C(c1ccc(Nc2ncc(Cl)c(-c3ccc(Cl)s3)n2)cc1)N1CCC(N2CCCC2)CC1 | binding, competition with immobilised ligand | 1 µM | 64%
N#Cc1ccccc1CSc1nnc2c(n1)[nH]c1ccccc12 | binding, competition with immobilised ligand | 10 µM | 100%
C[C@@H]1CCN(c2nccc(-c3cnn4ncccc34)n2)C1 | binding | 1 µM | 90%
O=C(NCC1CCOCC1)c1n[nH]cc1NC(=O)c1c(F)cccc1F | binding, competition with immobilised ligand | 1 µM | 91%
C[C@@H]1CN(c2ccc3ncc(-c4ccc5[nH]nc(C6CC6)c5c4)n3n2)C[C@H](C)O1 | binding, competition with immobilised ligand | 0.5 µM | 89%
CO[C@@H](C)c1c(Nc2ccc([C@H](N(C)C(=O)C3CCS(=O)(=O)CC3)C(F)(F)F)cc2)cnc2cc(Cl)nn12 | cell-free assay, competition with immobilised ligand | 1 µM | 100%
N[C@@H]1CCN(c2nccc(-c3cnn4ncccc34)n2)C1 | binding | 1 µM | 100%
c1cncc(-c2cccc(Nc3nccc(NC4CCCCC4)n3)c2)c1 | binding, competition with immobilised ligand | 10 µM | 36%
O=C(Nc1cccnn1)N1CCC(=Cc2cccc(Oc3ccc(C(F)(F)F)cn3)c2)CC1 | cell-free assay, competition with immobilised ligand | 1 µM | 100%
F[C@@H]1CCN(c2nccc(-c3cnn4ncccc34)n2)C1 | binding | 1 µM | 100%
CC(=O)Nc1c(C(C)=O)c(=O)n(C)c2nc(-c3ccc(Cl)cc3Cl)c(-c3ccc(Cl)cc3)cc12 | cell-free assay, competition with immobilised ligand | 1 µM | 88%
COc1cnc(Nc2cccc(S(N)(=O)=O)c2)nc1N1CCN(c2ccccc2)C(=O)C1 | binding, competition with immobilised ligand | 1 µM | 81%
CS(=O)(=O)N1CCCC(NC(=O)[C@H](CCC2CCCCC2)NC(=O)c2ccc(CNc3ncnc4c3nnn4-c3ccccc3)cc2)C1 (stereo partly drawn) | cell-free assay, competition with immobilised ligand | 0.1 µM | 100%
Nc1ncc2c(n1)-c1c([nH]c3ccc(C#CC4CC4)cc13)CCCC2 | binding, competition with immobilised ligand | 1 µM | 61%
CN(c1nccc(-c2cnn3ncccc23)n1)C1CC1 | binding | 1 µM | 100%
Cc1cnc(Nc2ccc(C(=O)N3CCC(N4CCCC4)CC3)cc2)nc1-c1cc2ccccc2s1 | binding, competition with immobilised ligand | 1 µM | 54%
O=C(O)[C@@H]1[C@@H](Cn2nnc3ccccc3c2=O)CC[C@H]1C(=O)c1ccc(OCCC2CCOCC2)cc1 | cell-free assay, competition with immobilised ligand | 1 µM | 100%
COc1ccnn2ncc(-c3ccnc(N(C)C)n3)c12 | binding | 1 µM | 94%
CCS(=O)(=O)c1cc2cc(C[C@](O)(CC(C)(C)c3ccc(F)cc3C(N)=O)C(F)(F)F)[nH]c2cn1 | cell-free assay, competition with immobilised ligand | 1 µM | 100%
CN(C)c1nccc(-c2cnn3ncccc23)n1 | binding | 1 µM | 85%
O=C(c1ccc(Nc2ncc(Cl)c(-c3cc4ccccc4s3)n2)cc1)N1CCC(N2CCCC2)CC1 | binding, competition with immobilised ligand | 1 µM | 63%
Cc1cnn2ncc(-c3ccnc(N(C)C)n3)c2c1 | binding | 1 µM | 91%
CN(c1ccnc(CNc2nc(Nc3ccc4c(c3)CC(=O)N4)ncc2C(F)(F)F)n1)S(C)(=O)=O | cell-free assay, competition with immobilised ligand | 1 µM | 63%
